A short description of test [1]: Inhibition of pig GSK-3 by radiometric protein kinase assay. Also noted: species or system Sus scrofa. Summed up: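 Native affinity-purified porcine GSK-3 in the radiometric assay: 40 μM GS-1 peptide, 15 μM γ-33P-ATP, pH 7.5 Tris/MgCl2/EGTA/DTT/heparin/BSA buffer, 30 min at 30 °C, P81 filter binding and scintillation counting. IC50 from dose-response curves with triplicate points; top concentration 10 or 100 μM.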

The target of test [2] is RAC-alpha serine/threonine-protein kinase (Homo sapiens) (UniProt P31749). The experiment in a line: Inhibition of PKB alpha (unknown origin) at 10 uM. The gist of the method:
(§1)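 Dundee human kinase selectivity panel (77 kinases); test compound at 1 and 10 μM, percentage kinase inhibition recorded.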

In test [3] the target is Mitogen-activated protein kinase 11 (Homo sapiens) (UniProt Q15759). The experiment in a line: Inhibition of P38beta MAPK (unknown origin) at 10 uM. Summed up: as §1
The target of test [4] is T1, Inhibitor of nuclear factor kappa-B kinase subunit epsilon (Homo sapiens) (UniProt Q14164).
T1 sequence (whole entry): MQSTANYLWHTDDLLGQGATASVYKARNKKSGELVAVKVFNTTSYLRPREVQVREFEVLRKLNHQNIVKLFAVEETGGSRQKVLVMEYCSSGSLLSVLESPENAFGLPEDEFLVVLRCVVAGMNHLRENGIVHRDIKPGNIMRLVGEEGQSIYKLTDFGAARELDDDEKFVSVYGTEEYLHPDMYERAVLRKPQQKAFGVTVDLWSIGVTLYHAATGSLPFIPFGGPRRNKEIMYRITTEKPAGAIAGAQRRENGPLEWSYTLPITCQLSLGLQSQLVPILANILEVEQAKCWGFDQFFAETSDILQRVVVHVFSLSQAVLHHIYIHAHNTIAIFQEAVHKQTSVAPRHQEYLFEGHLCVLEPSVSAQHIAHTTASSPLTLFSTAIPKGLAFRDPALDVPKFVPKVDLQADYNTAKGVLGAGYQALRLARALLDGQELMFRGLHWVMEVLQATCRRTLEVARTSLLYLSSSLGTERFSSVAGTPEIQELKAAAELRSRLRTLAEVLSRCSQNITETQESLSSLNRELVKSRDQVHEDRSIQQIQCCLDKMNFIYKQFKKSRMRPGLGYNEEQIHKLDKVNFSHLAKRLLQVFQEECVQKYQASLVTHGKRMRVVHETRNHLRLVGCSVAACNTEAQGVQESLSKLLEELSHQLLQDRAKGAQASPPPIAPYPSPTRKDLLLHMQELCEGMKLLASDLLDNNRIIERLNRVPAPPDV
Description: Inhibition of IKK-epsilon (unknown origin) at 10 uM. Summed up: as §1

The target of test [5] is Serine/threonine-protein kinase Chk2 (Homo sapiens) (UniProt O96017). The experiment in a line: Inhibition of CHK2 (unknown origin) at 10 uM. Summed up:
as §1

Test [6] can be described thus: Inhibition of Leishmania donovani GSK-3.
Test [7] in a line: Inhibition of Trypanosoma cruzi GSK-3.
Test [8] is described as follows: Inhibition of Cryptosporidium parvum recombinant His6-tagged GSK-3 expressed in Escherichia coli using GS-1 peptide as substrate after 30 mins by scintillation counting analysis in presence of gamma-33P-ATP. Summed up:
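His6-tagged recombinant GSK-3 expressed in E. coli (TOP10/pBAD-Thio-TOPO for P. falciparum and T. gondii, arabinose-induced; BL21(DE3)-pRARE2/pET15 for C. parvum, IPTG at 15 °C), Ni-NTA purified. Assayed with 40 μM GS-1 phosphopeptide, 15 μM γ-33P-ATP in pH 7.5 Tris buffer with MgCl2, EGTA, DTT, heparin, BSA; 30 min, 30 °C; P81 paper, phosphoric acid washes, scintillation counting. DMSO controls; dose-response IC50, triplicate points.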

The source of these data is ChEMBL document CHEMBL2311539, “3,6-Diamino-4-(2-halophenyl)-2-benzoylthieno[2,3-b]pyridine-5-carbonitriles are selective inhibitors of Plasmodium falciparum glycogen synthase kinase-3” (J Med Chem, 2013).

Some results are limits rather than exact numbers.

Chain of Mitogen-activated protein kinase 11 (Homo sapiens) (Q15759 whole entry): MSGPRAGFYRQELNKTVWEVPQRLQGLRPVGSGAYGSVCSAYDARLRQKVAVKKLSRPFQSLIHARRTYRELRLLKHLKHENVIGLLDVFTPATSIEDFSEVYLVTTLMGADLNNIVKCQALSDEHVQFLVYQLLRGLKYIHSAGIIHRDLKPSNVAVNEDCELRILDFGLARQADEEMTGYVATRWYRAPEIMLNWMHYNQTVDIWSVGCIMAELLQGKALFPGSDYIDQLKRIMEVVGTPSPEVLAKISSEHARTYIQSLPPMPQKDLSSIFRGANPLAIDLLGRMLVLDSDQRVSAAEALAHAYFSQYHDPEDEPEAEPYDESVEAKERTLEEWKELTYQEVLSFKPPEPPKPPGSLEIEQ
Chain of Serine/threonine-protein kinase Chk2 (Homo sapiens) (O96017 whole entry): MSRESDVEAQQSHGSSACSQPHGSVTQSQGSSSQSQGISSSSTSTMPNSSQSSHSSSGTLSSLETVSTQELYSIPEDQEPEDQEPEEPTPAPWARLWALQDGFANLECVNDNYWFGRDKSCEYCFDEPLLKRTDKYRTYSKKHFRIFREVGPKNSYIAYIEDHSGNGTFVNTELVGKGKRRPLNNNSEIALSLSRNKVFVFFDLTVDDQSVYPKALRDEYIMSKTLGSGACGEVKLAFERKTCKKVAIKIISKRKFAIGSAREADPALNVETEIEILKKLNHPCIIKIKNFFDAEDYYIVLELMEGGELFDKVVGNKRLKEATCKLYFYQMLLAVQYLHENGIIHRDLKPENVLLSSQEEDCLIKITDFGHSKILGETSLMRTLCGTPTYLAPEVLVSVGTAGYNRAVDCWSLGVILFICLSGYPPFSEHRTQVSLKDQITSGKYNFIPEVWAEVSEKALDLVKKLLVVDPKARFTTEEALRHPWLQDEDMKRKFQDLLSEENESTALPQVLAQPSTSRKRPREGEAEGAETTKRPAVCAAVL
Chain of RAC-alpha serine/threonine-protein kinase (Homo sapiens) (P31749 whole entry): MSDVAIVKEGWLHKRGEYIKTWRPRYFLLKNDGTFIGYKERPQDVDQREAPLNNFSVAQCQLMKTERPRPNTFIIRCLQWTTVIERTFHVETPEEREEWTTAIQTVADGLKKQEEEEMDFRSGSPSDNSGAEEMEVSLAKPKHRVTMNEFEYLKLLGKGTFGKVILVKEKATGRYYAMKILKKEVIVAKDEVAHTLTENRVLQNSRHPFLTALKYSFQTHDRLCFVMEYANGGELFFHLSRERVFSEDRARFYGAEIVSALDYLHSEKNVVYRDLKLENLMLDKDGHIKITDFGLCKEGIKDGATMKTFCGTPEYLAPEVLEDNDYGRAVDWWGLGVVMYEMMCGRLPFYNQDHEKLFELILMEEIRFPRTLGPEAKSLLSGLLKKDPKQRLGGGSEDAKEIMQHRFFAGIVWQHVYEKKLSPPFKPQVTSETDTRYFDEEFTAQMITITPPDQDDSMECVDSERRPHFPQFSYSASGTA

For the molecule `N#Cc1c(N)nc2sc(C(=O)c3cccc(Cl)c3)c(N)c2c1-c1ccccc1Cl`, the IC50 (commonly the concentration that inhibits the measured activity by half) in test [1] is greater than 10 µM; in test [6], 72 µM; in test [7], greater than 100 µM; in test [8] it was greater than 100 µM. Moreover, the inhibition (usually the change of the read-out against control, counted positive when it falls) in test [2] is greater than 80%; in test [3], greater than 50%; in test [4], greater than 50%; in test [5] it was greater than 50%.
